Results from different studies.
Protocols differ between the studies behind these lines.
Target: Casein kinase I isoform epsilon (CSNK1E, Homo sapiens, UniProt P49674)

O=C1NC(=O)c2cc(Nc3ccc(F)cc3)c(Nc3ccc(F)cc3)cc21
remaining activity (enzyme activity; inhibitor; 0.5 µM): 98%

CC/C(=N\NC(=O)NCc1cccc(O)c1)c1ccc(O)c(C)c1O
inhibition (enzyme activity; inhibitor; 0.1 µM): 3.6%

CCN1/C(=C/C(C)=O)Sc2ccc(OC)cc21
remaining activity (enzyme activity; 0.5 µM): 60.1%

CCCCN(CCCC)C(=O)CN1C[C@H](c2cc(OC)c3c(c2)OCO3)[C@@H](C(=O)O)[C@@H]1CC(C)(C)CCC
remaining binding (cell-free assay; competition with immobilised ligand; 1 µM): 100%

COc1cc2ncnc(Nc3ccc(Oc4ccccc4)c(C)c3C)c2cc1OC
inhibition (enzyme activity; inhibitor; 1 µM): 0%

N#CCCc1ccc2c(c1)-c1[nH]c3ccc([N+](=O)[O-])cc3c1CC(=O)N2
remaining signal (cell-free assay; 0.5 µM): 91.4%

Nc1ncnc2occ(-c3ccc(NC(=O)Nc4cc(C(F)(F)F)ccc4F)cc3)c12
remaining activity (enzyme activity; inhibitor; 20 µM): 0.65%

CC1(C)NC(=O)c2[nH]c3c(Cl)c(Cl)ccc3c2C1C#N (centres unmarked)
ΔTm (thermal stability; DSF; 10 µM): 1.8 °C

O=C(O)c1cc(-c2ccc(C3CCNCC3)cc2)c2ccc(-c3ccc(C(F)(F)F)cc3)cc2c1
remaining binding (cell-free assay; competition with immobilised ligand; 1 µM): 100%

Nc1nc(Nc2ccc(S(N)(=O)=O)cc2)nn1C(=O)c1c(F)cccc1F
remaining signal (cell-free assay; 0.5 µM): 96.9%

O=C(NS(=O)(=O)c1ccc(NCC2CCOCC2)c([N+](=O)[O-])c1)c1ccc(N2CCN(Cc3ccc(C(F)(F)F)cc3-c3ccc(Cl)cc3)CC2)cc1Oc1cnc2[nH]ccc2c1
remaining binding (cell-free assay; competition with immobilised ligand; 1 µM): 95%

CC(C)(C)c1nc2c(s1)c1nc(N)ncc1c1ccc(NS(=O)(=O)c3c(F)cccc3F)c(F)c12
remaining activity (enzyme activity; inhibitor; radiometric; 1 µM): 84%

Cn1c2c(c3ccccc31)C(C#N)C(C)(C)NC2=O (centres unmarked)
ΔTm (thermal stability; DSF; 10 µM): 0.8 °C

CCS(=O)(=O)c1cc2cc(C[C@@](O)(CC(C)(C)c3ccc(F)cc3C(N)=O)C(F)(F)F)[nH]c2cn1
remaining binding (cell-free assay; competition with immobilised ligand; 1 µM): 97%

O=C(Nc1cnn(-c2csc(C(=O)NC3COC3)c2)c1)Nc1ccccc1Cl
remaining activity (enzyme activity; inhibitor; 5 µM): 89.6%

CCCS(=O)(=O)Nc1ccc(F)c(C(=O)c2c[nH]c3ncc(-c4ccc(Cl)cc4)cc23)c1F
inhibition (enzyme activity; inhibitor; 1 µM): < 10%

CS(=O)(=O)CCNCc1ccc(-c2ccc3ncnc(Nc4ccc(OCc5cccc(F)c5)c(Cl)c4)c3c2)o1
remaining activity (enzyme activity; 0.5 µM): 99.4%

CN(C)CC#Cc1ccc(OCCCc2sc(N3CCc4cccc(C(=O)Nc5nc6ccccc6s5)c4C3)nc2C(=O)O)c(F)c1
remaining binding (cell-free assay; competition with immobilised ligand; 1 µM): 86%

C[C@@H]1CCN(C(=O)CC#N)C[C@@H]1N(C)c1ncnc2[nH]ccc12
remaining activity (enzyme activity; inhibitor; 0.5 µM): 101%

CCOC(=O)c1cc2cc(-c3cc(C(=O)NCc4ccc(C(=O)O)cc4)nn3C)ccc2[nH]1
remaining binding (cell-free assay; competition with immobilised ligand; 0.1 µM): 100%

O=C1Nc2ccc(Cl)cc2C1=Cc1cc(Cl)c(O)c(Cl)c1
remaining activity (enzyme activity; 0.5 µM): 66.6%

CC1=C(C#N)C(c2ccc3c(c2)c(NC(=O)c2ccccc2C)nn3C)C(C#N)=C(C)N1
remaining binding (cell-free assay; competition with immobilised ligand; 1 µM): 100%

Cn1c2c(Cl)c(Cl)ccc2c2cc(N)[nH]c(=O)c21
ΔTm (thermal stability; DSF; 10 µM): 0.5 °C
